Measured values as given in ChEMBL document CHEMBL1833799, “Glionitrin B, a cancer invasion inhibitory diketopiperazine produced by microbial coculture” (2011).
Active and inactive are the calls of the source. No cut-off for these calls is given here.

Tests used:
DU-145 [1] = assay: Antiinvasive activity against human DU145 cells at 0.2 uM after 24 hrs by cell invasion assay; type: functional, cell-based
In short: (§1)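 DU145 prostate cancer cells grown at 37 °C, humidified 5% CO2, in medium with serum, 100 units/mL penicillin and 100 μg/mL streptomycin. Cells exposed to compound for 24 h, then in vitro invasiveness measured with a commercial cell invasion assay kit per the maker's protocol. Inhibition expressed relative to an untreated group.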

DU-145 [2] = assay: Cytotoxicity against human DU145 cells at 2.5 to 80 uM after 24 hrs by cell counting kit analysis; type: functional, cell-based
In short: (§2)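 DU145 cells cultured at 37 °C in humidified 5% CO2 with serum and penicillin/streptomycin. Cells treated with a range of compound concentrations for 24 h, then viability read with Cell Counting Kit-8 per the manufacturer. Viability expressed relative to an untreated group. Paclitaxel (0.1 μM) served as positive control.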

DU-145 [3] = assay: Cytotoxicity against human DU145 cells at 0.25 to 8 uM after 24 hrs by cell counting kit analysis; type: functional, cell-based; in short: as §2
DU-145 [4] = assay: Antiinvasive activity against human DU145 cells at 15 to 60 uM after 24 hrs by cell invasion assay; type: functional, cell-based; in short: as §1
DU-145 [5] = assay: Inhibition of human DU145 cells invasion at 60 uM after 24 hrs by cell invasion assay; type: functional; details: DU-145, 24 h; in short: as §1
DU-145 [6] = assay: Antiinvasive activity against human DU145 cells after 24 hrs by cell invasion assay; type: functional, cell-based
In short: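 DU145 cells grown with serum, 100 units/mL penicillin and 100 μg/mL streptomycin at 37 °C in humidified 5% CO2. Cells were exposed to test compounds at the indicated concentrations for 24 h. In vitro invasiveness was then measured with a commercial cell invasion kit per the manufacturer's protocol and expressed as inhibition relative to an untreated group.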

DU-145 [7] = assay: Decrease in MMP9 mRNA level in human DU145 cell by RT-PCR analysis; type: functional, cell-based
In short: (§3)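 DU145 cells were exposed to compounds for 18 h. Total RNA was isolated by spin column and reverse-transcribed to cDNA. PCR used 100 ng cDNA aliquots: 94 °C for 5 min, then 32 cycles of 94 °C for 30 s, 58 °C for 30 s and 72 °C for 1 min. Products were assessed for MMP-2 and MMP-9 transcript levels.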

DU-145 [8] = assay: Decrease in MMP2 mRNA level in human DU145 cell by RT-PCR analysis; type: functional, cell-based; in short: as §3
DU-145 [9] = assay: Cytotoxicity against human DU145 cells at 0.1 uM after 24 hrs by cell counting kit analysis; type: functional
In short: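 DU145 cells were cultured in serum-supplemented medium with penicillin/streptomycin at 37 °C in 5% CO2. They were exposed to a range of compound concentrations for 24 h. Viability was read with the CCK-8 kit per the manufacturer's instructions and expressed as a percentage of an untreated group. Paclitaxel at 0.1 μM served as the positive control.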

Row | Structure (SMILES) | Activity (DU-145 [1]) | Activity (DU-145 [2]) | Activity (DU-145 [3]) | inhibition at 60 µM (DU-145 [5]) [%] | other results
1 | CN1C(=O)[C@@]23Cc4ccc([N+](=O)[O-])cc4N2C(=O)[C@@]1(CO)SS3 | inactive | Active | Active | – | –
2 | CN1C(=O)[C@]23CC4=CC=C[C@H](O)[C@H]4N2C(=O)[C@@]1(CO)SS3 | inactive | Active | Active | – | –
3 | CS[C@]1(CO)C(=O)N2[C@H]3C(=CC=C[C@@H]3O)C[C@@]2(SC)C(=O)N1C [BIS(DETHIO)BIS(METHYLTHIO)GLIOTOXIN] | – | inactive | – | 22 | Activity (DU-145 [4]): inactive
4 | CS[C@@]1(CO)C(=O)N2c3cc([N+](=O)[O-])ccc3C[C@]2(SC)C(=O)N1C [GLIONITRIN B] | – | inactive | – | 46 | Activity (DU-145 [6]): Dose-dependent effect; Activity (DU-145 [7]): Dose-dependent effect; Activity (DU-145 [8]): Dose-dependent effect
5 | CC(=O)O[C@H]1C(=O)[C@@]2(C)[C@H]([C@H](OC(=O)c3ccccc3)[C@]3(O)C[C@H](OC(=O)[C@H](O)[C@@H](NC(=O)c4ccccc4)c4ccccc4)C(C)=C1C3(C)C)[C@]1(OC(C)=O)CO[C@@H]1C[C@@H]2O [PACLITAXEL] | – | – | – | – | Activity (DU-145 [9]): 18.9%
